IC50, inhibition and Papp data for 18 compounds are collected here from ChEMBL document CHEMBL1142259, “Design and synthesis of novel potent and selective integrin alphanubeta3 antagonists--novel synthetic routes to isoquinolinone, benzoxazinone, and quinazolinone acetates” (Bioorg Med Chem Lett, 2008).

In one data set the target is Integrin alpha-V/beta-3 (Homo sapiens, UniProt P05106+P06756). Put plainly: Displacement of vitronectin from integrin alphavbeta3 receptor. The data set is classed as protein-complex assay. In outline:
(§1)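 Ligand displacement from the isolated integrin receptor: vitronectin for αvβ3 and fibrinogen for αIIbβ3. IC50 reported as the mean of three experiments. Intra-assay variation <10%; inter-assay variation < factor 2.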

In data set [1] the target is Integrin alpha-IIb/beta-3 (Homo sapiens, UniProt P05106+P08514). The data set can be described thus: Displacement of fibrinogen from integrin alpha2bbeta3 receptor. The data set is classed as protein-complex assay. A digest of the protocol: as §1
Data set [2] deals with Integrin alpha-5/beta-1 (Homo sapiens) (UniProt P05556+P08648). The data set can be described thus: Inhibition of integrin alpha5beta1 receptor mediated cellular binding to fibronectin at 10 uM. It is filed as protein-complex assay.
Data set [3] in a line: Apparent permeability across human Caco-2 cells. It is filed as ADME, cell-based. A digest of the protocol: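 Apparent permeability coefficient (Papp) measured in Caco-2 monolayers. n = 2, intra-assay variation <20%. Papp >2e-7 cm/s is classed as medium transport and >2e-6 cm/s as high transport.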

Sequence of Integrin alpha-V/beta-3 (P05106 27-788 limits assumed): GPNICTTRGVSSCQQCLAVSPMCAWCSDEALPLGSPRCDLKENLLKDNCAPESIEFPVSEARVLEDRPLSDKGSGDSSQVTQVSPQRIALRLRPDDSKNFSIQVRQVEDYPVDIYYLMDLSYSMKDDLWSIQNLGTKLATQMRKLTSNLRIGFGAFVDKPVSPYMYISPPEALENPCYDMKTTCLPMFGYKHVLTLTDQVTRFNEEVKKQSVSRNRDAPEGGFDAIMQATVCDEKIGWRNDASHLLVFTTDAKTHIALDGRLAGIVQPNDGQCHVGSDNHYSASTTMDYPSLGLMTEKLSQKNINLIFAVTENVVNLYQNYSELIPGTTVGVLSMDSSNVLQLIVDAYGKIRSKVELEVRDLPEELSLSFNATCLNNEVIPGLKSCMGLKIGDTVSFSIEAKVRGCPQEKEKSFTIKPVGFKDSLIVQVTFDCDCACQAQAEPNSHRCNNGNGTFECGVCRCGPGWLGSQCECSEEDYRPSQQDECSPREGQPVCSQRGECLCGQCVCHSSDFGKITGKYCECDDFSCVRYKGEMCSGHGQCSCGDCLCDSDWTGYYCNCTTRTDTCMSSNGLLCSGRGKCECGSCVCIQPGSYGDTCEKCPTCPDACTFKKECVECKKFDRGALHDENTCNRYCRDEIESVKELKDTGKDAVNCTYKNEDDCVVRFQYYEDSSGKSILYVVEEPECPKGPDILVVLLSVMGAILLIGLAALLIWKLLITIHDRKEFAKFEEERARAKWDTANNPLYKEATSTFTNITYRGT
Sequence of Integrin alpha-V/beta-3 (P06756 31-889 limits assumed): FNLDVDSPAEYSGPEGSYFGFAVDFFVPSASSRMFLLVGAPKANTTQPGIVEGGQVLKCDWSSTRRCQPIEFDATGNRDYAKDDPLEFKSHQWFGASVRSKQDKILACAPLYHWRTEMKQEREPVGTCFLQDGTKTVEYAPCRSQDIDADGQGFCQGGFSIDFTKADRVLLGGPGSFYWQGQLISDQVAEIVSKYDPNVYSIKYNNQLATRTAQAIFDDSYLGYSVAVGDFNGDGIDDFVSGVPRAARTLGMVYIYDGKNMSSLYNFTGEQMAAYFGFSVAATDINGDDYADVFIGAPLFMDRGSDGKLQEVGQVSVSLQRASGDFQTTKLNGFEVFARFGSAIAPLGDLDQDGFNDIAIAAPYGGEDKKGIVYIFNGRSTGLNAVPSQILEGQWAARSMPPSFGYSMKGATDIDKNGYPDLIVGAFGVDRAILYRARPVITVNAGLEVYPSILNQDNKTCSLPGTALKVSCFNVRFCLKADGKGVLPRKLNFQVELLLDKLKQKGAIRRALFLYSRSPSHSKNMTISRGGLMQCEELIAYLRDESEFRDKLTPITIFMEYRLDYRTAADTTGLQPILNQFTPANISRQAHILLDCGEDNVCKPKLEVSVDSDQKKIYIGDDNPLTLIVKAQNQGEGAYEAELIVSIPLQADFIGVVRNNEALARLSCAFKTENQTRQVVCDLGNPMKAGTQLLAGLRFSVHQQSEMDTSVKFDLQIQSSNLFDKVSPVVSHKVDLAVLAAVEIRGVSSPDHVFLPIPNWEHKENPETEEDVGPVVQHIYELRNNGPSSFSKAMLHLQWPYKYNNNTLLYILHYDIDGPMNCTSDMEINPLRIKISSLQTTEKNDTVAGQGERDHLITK
Sequence of Integrin alpha-V/beta-3 (P06756 891-1048 limits assumed): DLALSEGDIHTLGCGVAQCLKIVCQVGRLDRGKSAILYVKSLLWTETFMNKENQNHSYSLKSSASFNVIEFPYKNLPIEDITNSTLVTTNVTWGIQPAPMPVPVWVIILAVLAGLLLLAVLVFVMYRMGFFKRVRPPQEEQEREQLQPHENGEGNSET
Sequence of Integrin alpha-IIb/beta-3 (P05106 27-788 limits assumed): as the sequence (P05106 27-788 limits assumed) above
Sequence of Integrin alpha-IIb/beta-3 (P08514 32-887 limits assumed): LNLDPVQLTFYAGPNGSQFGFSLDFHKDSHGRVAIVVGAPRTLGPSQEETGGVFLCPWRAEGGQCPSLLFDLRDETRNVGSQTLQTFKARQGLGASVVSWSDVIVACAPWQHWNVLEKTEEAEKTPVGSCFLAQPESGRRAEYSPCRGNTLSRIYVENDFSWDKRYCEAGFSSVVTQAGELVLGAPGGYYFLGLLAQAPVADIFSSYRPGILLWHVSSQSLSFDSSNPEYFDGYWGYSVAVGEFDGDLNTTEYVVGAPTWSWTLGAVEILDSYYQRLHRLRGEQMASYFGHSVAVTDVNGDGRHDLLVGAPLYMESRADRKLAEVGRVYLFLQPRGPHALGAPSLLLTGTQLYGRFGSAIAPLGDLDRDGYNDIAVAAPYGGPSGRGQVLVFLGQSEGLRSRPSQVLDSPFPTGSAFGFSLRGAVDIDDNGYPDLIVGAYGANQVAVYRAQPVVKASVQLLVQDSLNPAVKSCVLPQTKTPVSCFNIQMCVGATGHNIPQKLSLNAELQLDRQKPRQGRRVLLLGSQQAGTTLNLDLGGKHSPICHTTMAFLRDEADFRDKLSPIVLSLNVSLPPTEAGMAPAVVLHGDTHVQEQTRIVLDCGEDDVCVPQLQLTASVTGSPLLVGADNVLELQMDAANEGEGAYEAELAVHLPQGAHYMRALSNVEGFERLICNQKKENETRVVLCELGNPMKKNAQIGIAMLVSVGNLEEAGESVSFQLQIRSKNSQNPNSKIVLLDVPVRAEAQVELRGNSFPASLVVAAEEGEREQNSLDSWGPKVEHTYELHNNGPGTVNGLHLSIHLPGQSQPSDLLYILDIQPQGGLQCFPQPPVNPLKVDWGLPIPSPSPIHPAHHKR
Sequence of Integrin alpha-IIb/beta-3 (P08514 891-1039 limits assumed): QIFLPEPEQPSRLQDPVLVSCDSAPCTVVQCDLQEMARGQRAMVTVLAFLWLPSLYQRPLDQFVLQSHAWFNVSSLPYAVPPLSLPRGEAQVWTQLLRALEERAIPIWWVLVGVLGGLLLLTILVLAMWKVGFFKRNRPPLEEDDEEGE

Broadly, the IC50 is the concentration that inhibits the measured activity by half. A high value points to lower potency. `O=C(O)CC1CC(=O)N(CC(=O)NCc2ccc(Nc3nc4ccccc4[nH]3)cc2)c2ccccc21` (centres undefined) came in with an IC50 at Integrin alpha-V/beta-3 of 50 nM.

In the case of `O=C(O)CCC1CC(=O)N(CC(=O)NCc2ccc(Nc3nc4ccccc4[nH]3)cc2)c2ccccc21` (centres undefined), on Integrin alpha-V/beta-3, the 50% inhibitory concentration (IC50) was 5000 nM.

The compound `O=C(O)CC1CCN(CC(=O)NCC2CCC(Nc3nc4ccccc4[nH]3)CC2)C(=O)c2ccccc21` (centres undefined) displayed an IC50 on Integrin alpha-V/beta-3 of 11 nM.

Consider `O=C(O)CC1NC(=O)N(CC(=O)NCC2CCC(Nc3nc4ccccc4[nH]3)CC2)c2ccccc21` (trans isomer), for which the IC50 at Integrin alpha-V/beta-3 is 13 nM. This IC50 and that of the compound before are within 1.5-fold of each other.

`O=C(O)CC1CN(CC(=O)NCc2ccc(Nc3nc4ccccc4[nH]3)cc2)C(=O)c2ccccc21` (centres undefined) showed a concentration for half-maximal inhibition (IC50) on Integrin alpha-V/beta-3 of 10000 nM.

`O=C(O)CCc1cc(=O)n(CC(=O)NCC2CCC(Nc3nc4ccccc4[nH]3)CC2)c2ccccc12` (trans isomer) gave an IC50 on Integrin alpha-V/beta-3 of 1000 nM.

The compound `O=C(O)CC1CCN(CC(=O)NCc2ccc(Nc3nc4ccccc4[nH]3)cc2)C(=O)c2ccccc21` (centres undefined) gave an IC50 on Integrin alpha-V/beta-3 of 122 nM.

Usually inhibition stands for how much of the control response was suppressed. In general, Papp refers to a coefficient for how fast a substance crosses the barrier. Regarding `O=C(O)CC1OC(=O)N(CC(=O)NCC2CCC(Nc3nc4ccccc4[nH]3)CC2)c2ccccc21` (centres undefined), the 50% inhibitory concentration (IC50) at Integrin alpha-V/beta-3 is 0.7 nM; in data set [1] it was over 10 µM. This compound showed an inhibition in data set [2] of 25%. For the same compound, in data set [3], the Papp was found to be 3.23 ×10⁻⁶ cm/s.

For `O=C(O)Cc1cc(=O)n(CC(=O)NCc2ccc(Nc3nc4ccccc4[nH]3)cc2)c2ccccc12`, the IC50 at Integrin alpha-V/beta-3 came to 50 nM.

Consider `O=C(O)CC1CC(=O)N(CC(=O)NCC2CCC(Nc3nc4ccccc4[nH]3)CC2)c2ccccc21` (trans isomer), for which, at Integrin alpha-V/beta-3, the IC50 stood at 7.4 nM.

`O=C(O)CC1CN(CC(=O)NCC2CCC(Nc3nc4ccccc4[nH]3)CC2)C(=O)c2ccccc21` (trans isomer) registered a concentration for half-maximal inhibition (IC50) at Integrin alpha-V/beta-3 of 10000 nM.

The compound `O=C(O)Cc1cc(=O)n(CC(=O)NCC2CCC(Nc3nc4ccccc4[nH]3)CC2)c2ccccc12` (centres undefined) had an IC50 at Integrin alpha-V/beta-3 of 10 nM.

Compound `O=C(O)CC1CCC(=O)N(CC(=O)NCc2ccc(Nc3nc4ccccc4[nH]3)cc2)c2ccccc21` (centres undefined) returned an IC50 on Integrin alpha-V/beta-3 of 4.4 nM.

Consider `O=C(O)CC1NC(=O)N(CC(=O)NCc2ccc(Nc3nc4ccccc4[nH]3)cc2)c2ccccc21` (centres undefined), for which, at Integrin alpha-V/beta-3, the IC50 stood at 37 nM.

On Integrin alpha-V/beta-3, `O=C(O)CC1CCC(=O)N(CC(=O)NCC2CCC(Nc3nc4ccccc4[nH]3)CC2)c2ccccc21` (centres undefined) returned an IC50 of 1.5 nM.

Regarding `O=C(O)CC1OC(=O)N(CC(=O)NCc2ccc(Nc3nc4ccccc4[nH]3)cc2)c2ccccc21` (centres undefined), the IC50 at Integrin alpha-V/beta-3 is 4.2 nM; in data set [1], over 10 µM. For the same compound, in data set [2], the inhibition came out at 8%. The Papp in data set [3] was 3.48 ×10⁻⁶ cm/s.

`O=C(O)CCC1CC(=O)N(CC(=O)NCC2CCC(Nc3nc4ccccc4[nH]3)CC2)c2ccccc21` (centres undefined) had an IC50 at Integrin alpha-V/beta-3 of 27 nM. This lies in the double-digit nanomolar range.

In the case of `O=C(O)CCc1cc(=O)n(CC(=O)NCc2ccc(Nc3nc4ccccc4[nH]3)cc2)c2ccccc12`, the IC50 on Integrin alpha-V/beta-3 worked out at 500 nM. Compared with the last compound, the IC50 is about 19-fold higher.
